From ChEMBL document CHEMBL3259728, “Design, synthesis and biological evaluation of some novel substituted quinazolines as antitumor agents” (2014)

How the values were obtained:
Format in all cases: functional
[1] = system: BT-549; assay: Cytotoxicity against human BT549 cells after 48 hrs by SRB assay; conditions: BT-549, 48 h
How it was run: (§1)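 NCI 60-cell-line panel of human tumour lines from nine cancer types. Continuous 48 h exposure at five 10-fold dilutions from 10^-4 to 10^-8 M, with 5-FU as positive control. SRB protein stain read spectrophotometrically at time zero, untreated control and each concentration. GI50, TGI and LC50 were derived from the [(Ti−Tz)/(C−Tz)]×100 growth relations, and out-of-range values are given as > or < the tested limits.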

[2] = system: NCI-H322M; assay: Growth inhibition of human NCI-H322M cells assessed as cell growth at 10^-4 M after 48 hrs by SRB assay; conditions: read-out: Activity
[3] = system: RXF 393; assay: Cytotoxicity against human RXF393 cells after 48 hrs by SRB assay; conditions: RXF 393, 48 h; how it was run: as §1
[4] = system: PC-3; assay: Cytotoxicity against human PC3 cells after 48 hrs by SRB assay; conditions: PC-3, 48 h; how it was run: as §1
[5] = Growth inhibition of human HCC2998 cells assessed as cell growth at 10^-4 M after 48 hrs by SRB assay; conditions: HCC 2998, 48 h, read-out: Activity
[6] = Growth inhibition of human MOLT4 cells assessed as cell growth at 10^-8 M after 48 hrs by SRB assay; conditions: MOLT-4, 48 h, read-out: Activity
[7] = Growth inhibition of human OVCAR4 cells assessed as cell growth at 10^-7 M after 48 hrs by SRB assay; conditions: OVCAR-4, 48 h, read-out: Activity
[8] = system: SF-268; assay: Growth inhibition of human SF268 cells assessed as cell growth at 10^-4 M after 48 hrs by SRB assay; conditions: SF-268, 48 h, read-out: Activity
[9] = system: NCI-H226; assay: Growth inhibition of human NCI-H226 cells assessed as cell growth at 10^-5 M after 48 hrs by SRB assay; conditions: NCI-H226, 48 h, read-out: Activity
[10] = system: KM12; assay: Growth inhibition of human KM12 cells assessed as cell growth at 10^-8 M after 48 hrs by SRB assay; conditions: KM12, 48 h, read-out: Activity
[11] = Growth inhibition of human LOXIMVI cells assessed as cell growth at 10^-8 M after 48 hrs by SRB assay; conditions: LOX IMVI, read-out: Activity
[12] = Cytotoxicity against human OVCAR8 cells after 48 hrs by SRB assay; conditions: OVCAR-8, 48 h; how it was run: as §1
[13] = system: MCF7; assay: Growth inhibition of human MCF7 cells assessed as cell growth at 10^-5 M after 48 hrs by SRB assay; conditions: MCF7, 48 h, read-out: Activity
[14] = system: MDA-MB-435; assay: Growth inhibition of human MDA-MB-435 cells assessed as cell growth at 10^-7 M after 48 hrs by SRB assay; conditions: MDA-MB-435, 48 h, read-out: Activity
[15] = system: ACHN; assay: Growth inhibition of human ACHN cells assessed as cell growth at 10^-6 M after 48 hrs by SRB assay; conditions: read-out: Activity
How it was run: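 Five-dose NCI panel protocol. Each dose (10^-4 to 10^-8 M, 10-fold steps) was given as 48 h continuous exposure, and protein was measured by SRB staining. Percentage growth at each level is [(Ti−Tz)/(C−Tz)]×100, where Tz is time-zero absorbance and C is untreated control.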

[16] = system: KM12; assay: Cytotoxicity against human KM12 cells after 48 hrs by SRB assay; conditions: KM12, 48 h; how it was run: as §1
[17] = system: HT-29; assay: Growth inhibition of human HT-29 cells assessed as cell growth at 10^-5 M after 48 hrs by SRB assay; conditions: HT-29, 48 h, read-out: Activity
[18] = system: A498; assay: Cytotoxicity against human A498 cells after 48 hrs by SRB assay; conditions: A498, 48 h; how it was run: as §1
[19] = system: NCI-H23; assay: Growth inhibition of human NCI-H23 cells assessed as cell growth at 10^-6 M after 48 hrs by SRB assay; conditions: NCI-H23, 48 h, read-out: Activity
[20] = Growth inhibition of human OVCAR5 cells assessed as cell growth at 10^-4 M after 48 hrs by SRB assay; conditions: OVCAR-5, 48 h, read-out: Activity
[21] = Growth inhibition of human HCC2998 cells assessed as cell growth at 10^-8 M after 48 hrs by SRB assay; conditions: HCC 2998, 48 h, read-out: Activity
[22] = system: SNB-75; assay: Growth inhibition of human SNB75 cells assessed as cell growth at 10^-8 M after 48 hrs by SRB assay; conditions: SNB-75, 48 h, read-out: Activity
[23] = system: RPMI-8226; assay: Cytotoxicity against human RPMI8226 cells after 48 hrs by SRB assay; conditions: RPMI-8226, 48 h; how it was run: as §1
[24] = system: MDA-MB-231; assay: Cytotoxicity against human MDA-MB-231 cells after 48 hrs by SRB assay; conditions: MDA-MB-231, 48 h; how it was run: as §1
[25] = Growth inhibition of human OVCAR3 cells assessed as cell growth at 10^-4 M after 48 hrs by SRB assay; conditions: OVCAR-3, 48 h, read-out: Activity
[26] = Growth inhibition of human SF539 cells assessed as cell growth at 10^-5 M after 48 hrs by SRB assay; conditions: SF-539, 48 h, read-out: Activity
[27] = system: SK-OV-3; assay: Growth inhibition of human SKOV3 cells assessed as cell growth at 10^-8 M after 48 hrs by SRB assay; conditions: SK-OV-3, 48 h, read-out: Activity
[28] = read-out: LC50 (the source's name)
[29] = read-out: pLC50 (the source's name) (converted)

Structure (SMILES): Cc1ccc(-c2nc3ccc(Cl)cc3c(=O)n2/N=C/c2ccccc2)cc1
- GI50 ([1]; read-out: GI50): 100 µM
- CC50 [1, 28]: > 100 µM
- TGI ([1]; read-out: TGI): > 100 µM
- GI50 ([1]; read-out: pGI50 (converted)): > 100 µM
- CC50 [1, 29]: > 100 µM
- TGI ([1]; read-out: pTGI): > 100 µM
- growth at 100 µM [2]: 42%
- GI50 ([3]; read-out: GI50): 6.46 µM
- CC50 [3, 28]: > 100 µM
- TGI ([3]; read-out: TGI): > 100 µM
- GI50 ([3]; read-out: pGI50 (converted)): 6.46 µM
- CC50 [3, 29]: > 100 µM
- TGI ([3]; read-out: pTGI): > 100 µM
- GI50 ([4]; read-out: GI50): 83 µM
- CC50 [4, 28]: > 100 µM
- TGI ([4]; read-out: TGI): > 100 µM
- GI50 ([4]; read-out: pGI50 (converted)): 83.2 µM
- CC50 [4, 29]: > 100 µM
- TGI ([4]; read-out: pTGI): > 100 µM
- growth at 100 µM [5]: 88%
- growth at 0.01 µM [6]: 103%
- growth at 0.1 µM [7]: 96%
- growth at 100 µM [8]: 36%
- growth at 10 µM [9]: 38%
- growth at 0.01 µM [10]: 95%
- growth at 0.01 µM [11]: 98%
- GI50 ([12]; read-out: GI50): 4.58 µM
- CC50 [12, 28]: > 100 µM
- TGI ([12]; read-out: TGI): > 100 µM
- GI50 ([12]; read-out: pGI50 (converted)): 4.57 µM
- CC50 [12, 29]: > 100 µM
- TGI ([12]; read-out: pTGI): > 100 µM
- growth at 10 µM [13]: 59%
- growth at 0.1 µM [14]: 86%
- growth at 1 µM [15]: 40%
- GI50 ([16]; read-out: GI50): > 100 µM
- CC50 [16, 28]: > 100 µM
- TGI ([16]; read-out: TGI): > 100 µM
- GI50 ([16]; read-out: pGI50 (converted)): > 100 µM
- CC50 [16, 29]: > 100 µM
- TGI ([16]; read-out: pTGI): > 100 µM
- growth at 10 µM [17]: 69%
- GI50 ([18]; read-out: GI50): 5.91 µM
- CC50 [18, 28]: > 100 µM
- TGI ([18]; read-out: TGI): > 100 µM
- GI50 ([18]; read-out: pGI50 (converted)): 5.89 µM
- CC50 [18, 29]: > 100 µM
- TGI ([18]; read-out: pTGI): > 100 µM
- growth at 1 µM [19]: 87%
- growth at 100 µM [20]: 61%
- growth at 0.01 µM [21]: 102%
- growth at 0.01 µM [22]: 87%
- GI50 ([23]; read-out: GI50): > 100 µM
- CC50 [23, 28]: > 100 µM
- TGI ([23]; read-out: TGI): > 100 µM
- GI50 ([23]; read-out: pGI50 (converted)): > 100 µM
- CC50 [23, 29]: > 100 µM
- TGI ([23]; read-out: pTGI): > 100 µM
- GI50 ([24]; read-out: GI50): 4.21 µM
- LC50 ([24]; read-out: LC50): > 100 µM
- TGI ([24]; read-out: TGI): > 100 µM
- GI50 ([24]; read-out: pGI50 (converted)): 4.17 µM
- LC50 ([24]; read-out: pLC50 (converted)): > 100 µM
- TGI ([24]; read-out: pTGI): > 100 µM
- growth at 100 µM [25]: 15%
- growth at 10 µM [26]: 73%
- growth at 0.01 µM [27]: 98%
